The values that follow come from ChEMBL document CHEMBL1134387, “Synthesis and biodistribution of a new oxo-technetium-99m bis(aminothiol) complex as a potential melanoma tracer” (J Med Chem, 2001).

Molecules are shown by their SMILES.

Common to all, as to type: ADME, organism-based
The subject of series [1] is Mus musculus. Briefly: Tumor to blood radioactivity ratio was determined in mice at 1 hr after (iv) administration in presence of [125I]-BZA. Particulars: tumour.
Series [2] relates to Mus musculus. In words: Tumor to blood radioactivity ratio was determined in mice at 24 hr after (iv) administration in presence of [125I]-BZA. Particulars: tumour.
In series [3] the test system is Mus musculus. In words: Tumor to blood radioactivity ratio was determined in mice at 3h after (iv) administration in presence of [125I]-BZA. Particulars: tumour.
Series [4] concerns Mus musculus. In words: Tumor to blood radioactivity ratio was determined in mice at 6 hr after (iv) administration in presence of [125I]-BZA. The conditions noted are these: tumour.
For series [5], the system named is Mus musculus. In words: Tumor to liver radioactivity ratio was determined in mice at 24 hr after (iv) administration in presence of [125I]-BZA. The conditions noted are these: in vivo.
Series [6] concerns Mus musculus. Briefly: Tumor to liver radioactivity ratio was determined in mice at 3h after (iv) administration in presence of [125I]-BZA. The conditions noted are these: in vivo.
Series [7] deals with Mus musculus. Briefly: Tumor to liver radioactivity ratio was determined in mice at 6 hr after (iv) administration in presence of [125I]-BZA. The conditions noted are these: in vivo.
Series [8] relates to Mus musculus. Briefly: Tumor to lung radioactivity ratio was determined in mice at 1 hr after (iv) administration in presence of [125I]-BZA. The conditions noted are these: in vivo.
Series [9] concerns Mus musculus. Briefly: Tumor to lung radioactivity ratio was determined in mice at 24 hr after (iv) administration in presence of [125I]-BZA. The conditions noted are these: in vivo.
The test system of series [10] is Mus musculus. In words: Tumor to lung radioactivity ratio was determined in mice at 3h after (iv) administration in presence of [125I]-BZA. Particulars: in vivo.
The test system of series [11] is Mus musculus. Briefly: Tumor to lung radioactivity ratio was determined in mice at 6 hr after (iv) administration in presence of [125I]-BZA. Particulars: in vivo.
In series [12] the test system is Mus musculus. In words: Biodistribution in tumor was determined at 1 hr in mice bearing C57B16 murine melanoma after (i.v.) administration. The conditions noted are these: in vivo, iv. Summed up:
(§1)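 C57 mice carrying B16 melanotic melanoma, implanted s.c. as 5×10^5 viable cells. Tumours were palpable after 10 days. Mice received 0.74 MBq of the 99mTc-labeled complex by tail-vein injection. Groups of n = 3 were killed by exsanguination at each time point. Weighed tissue aliquots were gamma-counted immediately and expressed as decay-corrected %ID/g, mean ± sem.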

Series [13] deals with Mus musculus. Briefly: Biodistribution in tumor was determined at 24 hr in mice bearing C57B16 murine melanoma after (i.v.) administration. Particulars: in vivo, iv. The essentials:
as §1

Series [14] relates to Mus musculus. In words: Biodistribution in tumor was determined at 3h in mice bearing C57B16 murine melanoma after (i.v.) administration. The conditions noted are these: in vivo, iv. Summed up:
as §1

Series [15] relates to Mus musculus. Briefly: Biodistribution in tumor was determined at 6 hr in mice bearing C57B16 murine melanoma after (i.v.) administration. Particulars: in vivo, iv. The essentials:
as §1

The subject of series [16] is Mus musculus. In words: Tumor to liver radioactivity ratio was determined in mice at 1 hr after (iv) administration in presence of [125I]-BZA. Particulars: in vivo.

With `CCN(CC)CCNC(=O)c1ccc([125I])cc1`, the Ratio in the series with Mus musculus [1] is on record as 6.55; with Mus musculus [2], 37.33; in the series with Mus musculus [3], 7.79; in the series on Mus musculus [4], 17.58; in the series with Mus musculus [5], 4.94; in the series with Mus musculus [6], 1.1. Besides, the Ratio with Mus musculus [7] worked out at 3.83; with Mus musculus [8], 0.62; in the series on Mus musculus [9] it was 15.82; in the series with Mus musculus [10] it was 0.69; in the series with Mus musculus [11], 2.13; in the series on Mus musculus [16] it was 1.12. The ID/g with Mus musculus [12] is given as 6.75%; with Mus musculus [13], 0.79%; in the series with Mus musculus [14], 3.85%; in the series with Mus musculus [15], 3.53%.
